Measured values pooled from the literature.
Target: Activated CDC42 kinase 1 (TNK2, Homo sapiens, UniProt Q07912)

| SMILES | read-out | mode | method | tested at | endpoint | result |
| --- | --- | --- | --- | --- | --- | --- |
| COc1cc2nccc(Oc3ccc(NC(=O)c4c5n(n(-c6ccc(F)cc6)c4=O)CCCC5)cc3)c2cc1OC | enzyme activity | inhibitor |  | 0.1 µM | inhibition | 6% |
| O=C1Nc2ccc(Cl)cc2C1=Cc1cc(Cl)c(O)c(Cl)c1 | cell-free assay |  |  | 0.5 µM | remaining signal | 32.4% |
| Nc1ncnc2occ(-c3ccc(NC(=O)Nc4cc(C(F)(F)F)ccc4F)cc3)c12 | cell-free assay | inhibitor |  | 20 µM | remaining signal | 13% |
| N#CCCc1ccc2c(c1)-c1[nH]c3ccc([N+](=O)[O-])cc3c1CC(=O)N2 | cell-free assay |  |  | 0.5 µM | remaining signal | 75.4% |
| O=C(NCc1ncc(C(F)(F)F)cc1Cl)c1ccc2c(c1)C1(CCS(=O)(=O)CC1)[C@@H](C1CC1)N2S(=O)(=O)c1ccc(F)cc1 | cell-free assay |  | competition with immobilised ligand | 1 µM | remaining binding | 84% |
| COc1cccc2c(NCc3ccccc3)nc(-n3c(N)nc4ccccc43)nc12 | target engagement in cells | inhibitor | chemoproteomics | 20 mM | inhibition | 18.9% |
| CC(C)(C)c1nc(-c2cccc(NS(=O)(=O)c3c(F)cccc3F)c2F)c(-c2ccnc(N)n2)s1 | enzyme activity | inhibitor | radiometric | 1 µM | remaining activity | 29% |
| O=C(Nc1cnn(-c2csc(C(=O)NC3COC3)c2)c1)Nc1ccccc1Cl | enzyme activity | inhibitor |  | 5 µM | remaining activity | 85.6% |
| Cc1cnc(NC2CCOCC2)nc1-n1cnc(C(=O)NC(CN)c2cc(F)cc(Cl)c2)c1 (stereo not drawn) | enzyme activity | inhibitor | radiometric | 1 µM | remaining activity | 110% |
| CN(c1ccnc(CNc2nc(Nc3ccc4c(c3)CC(=O)N4)ncc2C(F)(F)F)n1)S(C)(=O)=O | cell-free assay |  | competition with immobilised ligand | 1 µM | remaining binding | 86% |
| CCCCNc1ncc2c(-c3ccc(F)cc3)nn(C[C@H]3CC[C@H](N)CC3)c2n1 | target engagement in cells | inhibitor | chemoproteomics | 20 mM | inhibition | 71.4% |
| Cc1ccc(C(=O)NCc2ccsc2)cc1C#Cc1cn(C(C)C)c2ncnc(N)c12 | enzyme activity | inhibitor |  | 1 µM | activity vs control | 19% |
| O=C(N1CCS(=O)(=O)CC1)N1C[C@H](c2ccc(OC(F)(F)F)cc2)C[C@H](c2nc(C3CC3)no2)C1 | cell-free assay |  | competition with immobilised ligand | 1 µM | remaining binding | 97% |
| O=C(Nc1cnn(-c2csc(C(=O)NC3COC3)c2)c1)Nc1c(F)cccc1Cl | enzyme activity | inhibitor |  | 5 µM | remaining activity | 94.6% |
| N#CC1(c2ccccn2)CCN(Cc2cc(C(=O)N3CCCC3)c(=O)n3ccccc23)CC1 | cell-free assay |  | competition with immobilised ligand | 1 µM | remaining binding | 85% |
| CCN(CC)c1ccc(C2=NNC(=O)CC2C)cc1[N+](=O)[O-] (stereo not drawn) | enzyme activity | inhibitor |  | 10 µM | remaining activity | 94% |
| CNC(=O)c1ccccc1Nc1cc(Nc2ccc(N3CCOCC3)cc2OC)ncc1C(F)(F)F | enzyme activity | inhibitor |  | 1 µM | inhibition | > 50% |
| CN(C)CC#Cc1ccc(OCCCc2sc(N3CCc4cccc(C(=O)Nc5nc6ccccc6s5)c4C3)nc2C(=O)O)c(F)c1 | cell-free assay |  | competition with immobilised ligand | 1 µM | remaining binding | 100% |
